Molecules are shown by their SMILES.

These results are taken from ChEMBL document CHEMBL3228006, “Orally active esters of cephalosporin antibiotics. 3. Synthesis and biological properties of aminoacyloxymethyl esters of 7-[D(-)-mandelamido]-3-[[(1-methyl-1H-tetrazol-5-yl)thio]methyl]-3-cephem-4-carboxylic acid” (J Med Chem, 1979).

Data set [1] is described as follows: Drug metabolism in mouse assessed as cefamandole level in urine using Micrococcus luteus ATCC 9341 as detecting organism at 17 mg/kg, po by disk-plate microbiology assay. The format is ADME, organism-based. The arrangement: dose 17 mg/kg, route oral. Conditions: in vivo. A digest of the protocol:
(§1)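 Mice dosed orally at 17 mg/kg; cefamandole activity in blood or urine measured by disk-plate microbiological assay with Micrococcus luteus ATCC 9341 as detecting organism.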

Data set [2] is described as follows: Drug metabolism in mouse assessed as cefamandole level in small intestine using Micrococcus luteus ATCC 9341 as detecting organism at 17 mg/kg, po by disk-plate microbiology assay. The format is ADME, organism-based. Also on record: dose 17 mg/kg, route oral. Conditions: in vivo.
In data set [3] the test system is Blood. Nature of the data set: Drug metabolism in mouse assessed as cefamandole level in blood using Micrococcus luteus ATCC 9341 as detecting organism at 17 mg/kg, po by disk-plate microbiology assay. The following applies: in vivo. Also on record: dose 17 mg/kg, route oral. The format is ADME, organism-based. A digest of the protocol:
as §1

The test system of data set [4] is Streptococcus pyogenes. Nature of the data set: Antibacterial activity against Streptococcus pyogenes C203 infected in po dosed Swiss mouse assessed as protection against bacterial infection administered 1 to 5 hrs after bacterial infection. The format is functional. A digest of the protocol:
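Swiss white mice (13-15 g), groups of eight, infected ip with broth suspension of S. pyogenes C203 lethal to 100% of untreated mice in 24-48 h. Five groups per test received graduated oral doses at 1 and 5 h post-challenge. ED50 by Reed and Muench method from survivors at 7 days.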

A short description of data set [5]: Chemical stability of the compound in phosphate buffer at pH 4.5 assessed as hydrolysis up to 60 mins by paper electrophoresis analysis. In kind it is physicochemical. The following applies: pH 4.5, 1 h. A digest of the protocol:
(§2)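 Ester dissolved in buffer (pH 2.5, 4.5 or 6.0) at 37 °C; samples taken at 0, 20, 40, 60 min and run on paper electrophoresis strips at 400 V in 0.1 M pyridine-acetate buffer for 2 h, steamed, dried, spots seen under UV. Extent of hydrolysis estimated approximately by comparing visual UV zone intensity of ester versus parent acid.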

Data set [6] in a line: Chemical stability of the compound in phosphate buffer at pH 2.5 assessed as hydrolysis up to 60 mins by paper electrophoresis analysis. The following applies: pH 2.5, 1 h. The format is physicochemical. A digest of the protocol: as §2
The nature of data set [7]: Chemical stability of the compound in phosphate buffer at pH 6 assessed as hydrolysis after 20 mins by paper electrophoresis analysis. Conditions: for Stability: buffer, pH 6, 20 min; for degraded at 20 min: phosphate buffer, pH 6, read-out: Drug degradation. The format is physicochemical. The method, boiled down:
as §2

By ED50 is commonly meant the midpoint of the dose-response relation. In the case of `Cl.Cn1nnnc1SCC1=C(C(=O)OCOC(=O)CN)N2C(=O)[C@@H](NC(=O)[C@H](O)c3ccccc3)[C@H]2SC1`, the Drug metabolism result in data set [1] was “metabolite_notdetected”; in data set [2], “metabolite_detected”; in data set [3], “metabolite_notdetected”. Moreover, the ED50 in data set [4] came to 20.4 mg/kg. Besides, the Stability result in data set [5] is on record as “Unstable”; in data set [6] it was “Stable”; in data set [7], “Unstable”.

For the molecule `CC(C)[C@H](N)C(=O)OCOC(=O)C1=C(CSc2nnnn2C)CS[C@@H]2[C@H](NC(=O)[C@H](O)c3ccccc3)C(=O)N12.Cl`, the Drug metabolism result was “metabolite_notdetected” in data set [1], “metabolite_detected” in data set [2] and “metabolite_notdetected” in data set [3]. Besides, in data set [4], the ED50 amounted to 14.3 mg/kg. Further, the Stability result is “Unstable” in data set [5], “Stable” in data set [6] and “Unstable” in data set [7].

As to `CC(C)C[C@H](N)C(=O)OCOC(=O)C1=C(CSc2nnnn2C)CS[C@@H]2[C@H](NC(=O)[C@H](O)c3ccccc3)C(=O)N12.Cl`, the ED50 in data set [4] was found to be 10.4 mg/kg. Moreover, the Stability result in data set [5] is “Unstable”; in data set [6], “Stable”; in data set [7], “Unstable”.

Take `CC[C@H](C)[C@H](N)C(=O)OCOC(=O)C1=C(CSc2nnnn2C)CS[C@@H]2[C@H](NC(=O)[C@H](O)c3ccccc3)C(=O)N12.Cl`: the ED50 in data set [4] was determined as 8.6 mg/kg. Moreover, the Stability result in data set [5] is “Unstable”; in data set [6], “Stable”; in data set [7] it was “Unstable”.

Consider `Cl.Cn1nnnc1SCC1=C(C(=O)OCOC(=O)[C@@H](N)Cc2ccccc2)N2C(=O)[C@@H](NC(=O)[C@H](O)c3ccccc3)[C@H]2SC1`, for which, in data set [4], the ED50 came to 15.3 mg/kg. The Stability result in data set [5] is “Unstable”; in data set [6], “Stable”. Also, in data set [7], the degraded at 20 min was determined as 50%.

Turning to `COC(=O)[C@H](N)CC(=O)OCOC(=O)C1=C(CSc2nnnn2C)CS[C@@H]2[C@H](NC(=O)[C@H](O)c3ccccc3)C(=O)N12.Cl`, the Drug metabolism result is “metabolite_notdetected” in data set [1], “metabolite_detected” in data set [2] and “metabolite_notdetected” in data set [3]. The ED50 in data set [4] amounted to 25.2 mg/kg. Moreover, the Stability entry in data set [5] is “Unstable”; in data set [6], “Stable”. Moreover, the degraded at 20 min in data set [7] stood at 20%.

For the molecule `Cn1nnnc1SCC1=C(C(=O)[O-])N2C(=O)[C@@H](NC(=O)[C@H](O)c3ccccc3)[C@H]2SC1.[Li+]`, the ED50 in data set [4] is 12 mg/kg.
